In PMC4077163 (Bioorganic & medicinal chemistry letters, 2014):
Square brackets hold non-standard residues; d marks the D form. Peptide text beside a SMILES is read from it. * marks the point of attachment. pY = N[C@@H](Cc1ccc(OP(=O)(O)O)cc1)C(=O)O; Hydrocinnamoyl = O=C(CCc1ccccc1)*; Ac6c = NC1(C(=O)O)CCCCC1; Cbz = O=C(OCc1ccccc1)*

What was measured:
Grb2 SH2 domain [1] = target: T1, Grb2 SH2 domain (Homo sapiens, UniProt P62993); assay: Isothermal titration calorimetry; format: binding; conditions: for ΔG° / ΔH° / −TΔS°: ITC, 25 °C, HEPES (50 mM), NaCl (150 mM), pH 7.45 ± 0.05; for potency relative to indolyl compound 10: from ITC data of Table 1
T1 sequence (P62993 60-152 limits assumed): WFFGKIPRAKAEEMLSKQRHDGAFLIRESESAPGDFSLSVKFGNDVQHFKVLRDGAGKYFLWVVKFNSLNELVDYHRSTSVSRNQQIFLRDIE
Procedure, shortened: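 Tripeptide phosphotyrosine-analogue ligands were titrated against the Grb2 SH2 domain by ITC at 25 °C in 50 mM HEPES, 150 mM NaCl, pH 7.45 ± 0.05. Ka, ΔG°, ΔH° and ΔS° were taken from the titrations. Each ligand had three or more runs. The n value of each run was normalized by adjusting ligand concentration, then the runs were averaged.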

Grb2 SH2 domain [2] = target: T1, Grb2 SH2 domain; assay: Literature affinity; format: binding; conditions: ratio of literature IC50 values, more potent than 3

| SMILES | Kd (Grb2 SH2 domain [1]) [µM] | ΔG° (Grb2 SH2 domain [1]) [kJ/mol] | ΔH° (Grb2 SH2 domain [1]) [kJ/mol] | −TΔS° (Grb2 SH2 domain [1]) | potency relative to indolyl compound 10 (Grb2 SH2 domain [1]) | potency relative to 3 (Grb2 SH2 domain [2]) |
| --- | --- | --- | --- | --- | --- | --- |
| Cn1cc(CCC(=O)N[C@@H](Cc2ccc(OP(=O)(O)O)cc2)C(=O)NC2(C(=O)N[C@@H](CC(N)=O)C(N)=O)CCCCC2)c2ccccc21 [Compound 10] | 0.0877 | -40.2 ± 0.42 | -41.8 ± 1.3 | +0.4 ± 0.1 kcal mol^−1 |  |  |
| NC(=O)C[C@H](NC(=O)C1(NC(=O)[C@H](Cc2ccc(OP(=O)(O)O)cc2)NC(=O)CCC2CCCCC2)CCCCC1)C(N)=O [Compound 12] | 0.0347 | -42.7 ± 0.42 | -41.8 ± 2.1 | -0.84 ± 0.42 kJ/mol | about two-fold more potent |  |
| CC(=O)N[C@@H](Cc1ccc(OP(=O)(O)O)cc1)C(=O)NC1(C(=O)N[C@@H](CC(N)=O)C(N)=O)CCCCC1 [Compound 7] (HELM PEPTIDE1{[ac].[O=C([C@H](Cc1ccc(OP(=O)(O)O)cc1)N[*:1])[*:2]].[O=C(C1(N[*:1])CCCCC1)[*:2]].N.[am]}$$$$V2.0) | 0.143 | -38.9 ± 0.42 | -35.6 ± 1.7 | -3.3 ± 1.7 kJ/mol |  |  |
| NC(=O)C[C@H](NC(=O)C1(NC(=O)[C@H](Cc2ccc(OP(=O)(O)O)cc2)NC(=O)OCc2cccc(N)c2)CCCCC1)C(N)=O [Compound 9] | 0.114 | -39.7 ± 0.42 | -38.1 ± 2.1 | -1.7 ± 1.3 kJ/mol |  | about 65 fold |
| NC(=O)C[C@H](NC(=O)C1(NC(=O)[C@H](Cc2ccc(OP(=O)(O)O)cc2)NC(=O)CCc2ccccc2)CCCCC1)C(N)=O [Compound 11] (Hydrocinnamoyl-[pY]-[Ac6c]-Asn-NH2) | 0.0427 | -42.3 ± 0.42 | -39.7 ± 2.1 | -2.5 ± 0.42 kJ/mol | about two-fold more potent |  |
| NC(=O)C[C@H](NC(=O)C1(NC(=O)[C@H](Cc2ccc(OP(=O)(O)O)cc2)NC(=O)OCc2ccccc2)CCCCC1)C(N)=O [Compound 8] (Cbz-[pY]-[Ac6c]-Asn-NH2) | 0.154 | -38.9 ± 0.42 | -38.9 ± 1.3 | 0 ± 0.42 kJ/mol |  |  |
